Test [1] has as its system Rattus norvegicus. Put plainly: Reversal clonidine-induced mydriasis in rat, after oral administration. It counts as functional. The note with it: read-out: ID50 (the source's name). The method in brief:
(§1)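 Rats given clonidine to induce mydriasis; test agent dosed iv or orally. Pupillary diameter measured 10 min after dosing. Value is the dose […] that reduces pupil diameter to 50% of the clonidine-induced maximum. Means of five determinations, SD under 10%. Ratio is oral over iv dose.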

For test [2], the system named is Rattus norvegicus. Put plainly: Reversal of clonidine-induced mydriasis in rat, after intravenous administration. The note with it: read-out: ID50 (the source's name). It counts as functional. The method in brief: as §1
Test [3] addresses T1, Adrenergic receptor alpha-1 (Rattus norvegicus, UniProt P15823+P23944+P43140).
T1 sequence (P15823 whole entry): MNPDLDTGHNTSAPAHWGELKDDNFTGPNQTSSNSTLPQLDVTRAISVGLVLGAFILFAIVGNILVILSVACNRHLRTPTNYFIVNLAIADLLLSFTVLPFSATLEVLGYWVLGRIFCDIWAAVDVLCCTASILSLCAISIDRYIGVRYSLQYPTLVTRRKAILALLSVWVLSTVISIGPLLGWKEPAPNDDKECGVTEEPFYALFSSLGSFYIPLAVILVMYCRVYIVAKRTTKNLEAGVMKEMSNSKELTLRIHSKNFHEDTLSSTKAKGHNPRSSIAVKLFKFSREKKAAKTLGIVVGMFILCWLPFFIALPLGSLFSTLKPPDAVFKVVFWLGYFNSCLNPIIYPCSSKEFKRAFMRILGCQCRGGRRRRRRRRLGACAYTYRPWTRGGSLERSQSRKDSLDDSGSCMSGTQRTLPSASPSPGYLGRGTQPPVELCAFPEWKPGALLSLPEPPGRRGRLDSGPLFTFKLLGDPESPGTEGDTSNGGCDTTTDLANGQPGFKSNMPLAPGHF
T1 sequence (P23944 whole entry): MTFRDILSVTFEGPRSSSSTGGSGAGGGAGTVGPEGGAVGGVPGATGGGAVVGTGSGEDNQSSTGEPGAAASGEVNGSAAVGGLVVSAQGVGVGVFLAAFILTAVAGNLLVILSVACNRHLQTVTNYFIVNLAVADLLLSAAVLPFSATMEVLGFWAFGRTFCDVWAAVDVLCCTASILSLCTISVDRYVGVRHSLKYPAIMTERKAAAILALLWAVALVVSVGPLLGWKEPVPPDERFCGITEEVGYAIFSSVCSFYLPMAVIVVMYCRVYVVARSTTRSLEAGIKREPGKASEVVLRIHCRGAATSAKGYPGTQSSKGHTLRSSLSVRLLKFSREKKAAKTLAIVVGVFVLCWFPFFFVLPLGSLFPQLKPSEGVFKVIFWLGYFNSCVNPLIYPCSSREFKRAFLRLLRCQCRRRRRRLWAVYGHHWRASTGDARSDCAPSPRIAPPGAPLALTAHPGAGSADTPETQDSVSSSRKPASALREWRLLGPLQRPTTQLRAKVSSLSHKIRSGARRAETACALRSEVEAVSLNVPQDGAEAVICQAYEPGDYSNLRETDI
T1 sequence (P43140 whole entry): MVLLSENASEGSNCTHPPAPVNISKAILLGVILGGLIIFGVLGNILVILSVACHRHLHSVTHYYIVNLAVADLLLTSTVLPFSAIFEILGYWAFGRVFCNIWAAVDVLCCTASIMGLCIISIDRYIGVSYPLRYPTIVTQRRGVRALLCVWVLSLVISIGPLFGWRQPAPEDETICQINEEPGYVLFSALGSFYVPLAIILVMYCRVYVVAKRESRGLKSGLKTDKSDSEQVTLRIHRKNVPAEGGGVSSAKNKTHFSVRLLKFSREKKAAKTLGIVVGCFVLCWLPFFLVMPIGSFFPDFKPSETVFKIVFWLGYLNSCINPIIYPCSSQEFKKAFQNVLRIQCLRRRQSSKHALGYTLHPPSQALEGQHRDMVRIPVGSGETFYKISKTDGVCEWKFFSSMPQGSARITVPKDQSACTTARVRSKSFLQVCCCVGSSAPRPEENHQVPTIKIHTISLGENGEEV
Put plainly: Binding affinity against alpha-1 adrenergic receptor in rat cerebral cortical membrane, determined using [3H]prazosin as the radioligand.

Test [4] concerns the target T2, Adrenergic receptor alpha-2 (Rattus norvegicus, UniProt P22086+P19328+P22909).
T2 sequence (P22086 whole entry): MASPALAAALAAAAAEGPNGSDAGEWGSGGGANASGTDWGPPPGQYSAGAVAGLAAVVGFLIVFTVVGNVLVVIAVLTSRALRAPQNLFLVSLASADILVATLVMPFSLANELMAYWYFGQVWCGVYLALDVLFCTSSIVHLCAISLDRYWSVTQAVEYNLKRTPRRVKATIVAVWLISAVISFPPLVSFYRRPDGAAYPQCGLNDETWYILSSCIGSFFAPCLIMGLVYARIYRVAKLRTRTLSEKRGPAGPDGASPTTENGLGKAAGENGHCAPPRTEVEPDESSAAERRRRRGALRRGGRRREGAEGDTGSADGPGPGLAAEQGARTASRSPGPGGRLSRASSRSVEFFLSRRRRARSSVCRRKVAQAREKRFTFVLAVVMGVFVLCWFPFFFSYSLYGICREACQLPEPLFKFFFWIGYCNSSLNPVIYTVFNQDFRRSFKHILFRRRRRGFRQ
T2 sequence (P19328 whole entry): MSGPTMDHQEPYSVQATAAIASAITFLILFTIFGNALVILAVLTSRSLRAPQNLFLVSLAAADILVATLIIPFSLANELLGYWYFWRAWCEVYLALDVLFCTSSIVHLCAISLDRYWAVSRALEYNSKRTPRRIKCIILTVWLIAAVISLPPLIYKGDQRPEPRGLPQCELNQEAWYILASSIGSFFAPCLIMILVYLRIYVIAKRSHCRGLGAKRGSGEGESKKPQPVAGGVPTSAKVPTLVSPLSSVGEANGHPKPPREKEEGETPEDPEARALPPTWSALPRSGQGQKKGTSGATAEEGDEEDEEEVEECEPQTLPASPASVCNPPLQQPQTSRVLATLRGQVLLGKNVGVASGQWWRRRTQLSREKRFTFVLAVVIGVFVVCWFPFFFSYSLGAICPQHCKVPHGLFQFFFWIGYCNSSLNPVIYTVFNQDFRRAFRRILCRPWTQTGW
T2 sequence (P22909 whole entry): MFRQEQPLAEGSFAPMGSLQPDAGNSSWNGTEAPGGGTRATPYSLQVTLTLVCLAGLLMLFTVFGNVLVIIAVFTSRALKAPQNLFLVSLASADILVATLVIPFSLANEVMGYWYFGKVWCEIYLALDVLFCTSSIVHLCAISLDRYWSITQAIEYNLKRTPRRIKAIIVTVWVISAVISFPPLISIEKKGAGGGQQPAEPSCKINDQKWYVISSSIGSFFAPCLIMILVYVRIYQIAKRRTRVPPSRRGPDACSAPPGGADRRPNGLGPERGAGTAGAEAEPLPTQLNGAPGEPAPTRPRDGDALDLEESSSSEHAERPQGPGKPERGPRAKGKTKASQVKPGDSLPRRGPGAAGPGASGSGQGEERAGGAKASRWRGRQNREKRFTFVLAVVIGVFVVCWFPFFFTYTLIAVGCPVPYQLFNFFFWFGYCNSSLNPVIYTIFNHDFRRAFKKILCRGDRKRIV
Put plainly: Binding affinity against alpha-2 adrenergic receptor in rat cerebral cortical membrane, determined using [3H]- yohimbine as the radioligand.

A further test is filed under the species Oryctolagus cuniculus. Put plainly: Inhibition of phenylephrine-induced contraction of the rabbit aorta as a measure of functional alpha-1-adrenoceptor antagonism. To be noted: read-out: pA2 (converted). The method in brief:
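Rabbit aorta contracted with phenylephrine; alpha1 antagonism read as reversal of the contraction, expressed as pA2. Means of at least three separate determinations.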

The nature of test [5]: ratio of Oral and Intravenous inhibitory concentrations against reversal of clonidine-induced Mydriasis in rat was evaluated. It counts as functional. The method in brief: as §1
Test [6] is described as follows: Antilog of pKi [3H]yohimbine minus PKi [3H]-prazosin was expressed as selectivity.
A short description of test [7]: Antilog of pA2 (Uk14304) minus PA2 (Phenylephrine) was expressed as selectivity. It counts as functional. The method in brief: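 Guinea pig ileum contracted by field stimulation; alpha2 antagonism read as reversal of the inhibitory effect of UK-14304 on the contraction, expressed as pA2. Selectivity index is the antilog of pA2 (UK-14304) minus pA2 (phenylephrine). Means of at least three separate determinations.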

Test [8] has as its target Adrenergic receptor alpha-2 (Cavia porcellus). Put plainly: Ability to reverse inhibitory effects of UK-14304 on the contraction of guinea pig ileum as a measure of alpha-2 adrenergic receptor antagonism.
In test [9] the test system is Rattus norvegicus. Put plainly: Beta-adrenoceptor binding density by administering 0.5 mg/kg (once daily for 14 days) in rats. It counts as functional. The method in brief: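 Rats dosed 0.5 mg/kg once daily for 14 days. Cortical beta-adrenoceptor density measured as Bmax, fmol [3H]dihydroalprenolol bound per mg protein, and compared with untreated controls.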
Test [10] can be described thus: Antilog of pKi [3H]-yohimbine minus pKi [3H]prazosin.

A value given as a limit tells only on which side of the number the result lay.

`c1ccc2c(c1)OCC(C1=NCCN1)O2` (stereo unspecified) [IDAZOXAN]: the figures for the ED50 in the test with Rattus norvegicus [1] and with Rattus norvegicus [2] were 1.2 mg/kg and 0.017 mg/kg, respectively.

`COC(=O)[C@@H]1[C@H]2C[C@H]3c4[nH]c5ccccc5c4CCN3C[C@@H]2CC[C@@H]1O` [YOHIMBINE]: the values for the ED50 with Rattus norvegicus [1] and in the test with Rattus norvegicus [2] were 2.8 mg/kg and 0.185 mg/kg, respectively.

For the compound `COc1ccc2c(c1)CCN1CC3CCCN(S(C)(=O)=O)C3CC21` (stereo unspecified), the “Log Ki” value is -4.99 in [3] and -9.18 in test [4]. Further, the Kb in the test filed under Oryctolagus cuniculus is > 1000 nM. Further, the results for the ED50 in the test with Rattus norvegicus [1] and in the test with Rattus norvegicus [2] were 0.21 mg/kg and 0.013 mg/kg, respectively. Besides, the Ratio in test [5] was determined as 16.2. The Selectivity in test [6] was 15000; in [7] it was > 4000. This compound returned a pA2 in [8] of 9.7.

On to `COc1ccc2c(c1)CCN1C[C@H]3CCCN(S(C)(=O)=O)[C@@H]3C[C@@H]21`, for which the entries for the “Log Ki” value in test [3] and in test [4] were -5.29 and -9.45, respectively. In the test listed under Oryctolagus cuniculus, the Kb was 794 nM. For the same compound, the Bmax in the test on Rattus norvegicus [9] is 57 fmol/mg. The ED50 in the test on Rattus norvegicus [1] amounted to 0.095 mg/kg; with Rattus norvegicus [2] it was 0.0065 mg/kg. In test [5], the Ratio is listed as 14.6. The figures for the Selectivity in test [6] and in [7] were 15000 and 4000, respectively. The compound further showed a pA2 in test [8] of 9.7.

Take `COc1ccc2c(c1)CCN1C[C@@H]3CCCN(S(C)(=O)=O)[C@H]3C[C@H]21`: the Log Ki in [3] is > -5; in test [4] it was -6.32. Moreover, the Kb in the test listed under Oryctolagus cuniculus was 10000 nM. In addition, the ED50 in the test on Rattus norvegicus [1] and in the test with Rattus norvegicus [2] was > 10 mg/kg in each case. The Selectivity in test [6] and in test [10] was > 50 each time. The compound also registered a pA2 in [8] of 6.5.

The term pA2 denotes the negative logarithm of the molar antagonist concentration that doubles the agonist concentration needed for the same response. Low values mean lower antagonist potency, high ones higher antagonist potency.

The values are drawn from ChEMBL document CHEMBL1124576 (J Med Chem, 1989).
